Here are results for 13 compounds from ChEMBL document CHEMBL3045496, “Antifeedant activity of ethanolic extract from Flourensia oolepis and isolation of pinocembrin as its active principle compound” (2009).

The structures appear in SMILES notation. The source made the active and inactive calls. The calls are words filed in the database; no cut-off is given here.

In one test the test system is Spodoptera litura. Nature of the test: Antifeedant activity against third-instar Spodoptera litura assessed per cm2 leaf disk. Type of test: functional.
In test [1] the test system is Epilachna. The test can be described thus: Antifeedant activity against third-instar Epilachna paenulata measured assessed per cm2 leaf disk. Type of test: functional.
In test [2] the test system is Epilachna. Nature of the test: Antifeedant activity against third-instar Epilachna paenulata measured assessed per cm2 leaf disk after 24 hr by leaf disk choice test. The test is classed as functional. In a few lines:
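Two Cucurbita maxima seedling cotyledons in a Petri dish under a glass disk with two 1 cm2 holes: one solvent-treated, one solvent-control. A single larva is placed equidistant between them and feeds for 24 h. Area eaten is estimated visually by quarters, always by the same operator. AI% = [1−(T/C)]×100; means of 10 replicates.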

Test [3] concerns Xanthogaleruca luteola. Nature of the test: Antifeedant activity against adult Xanthogaleruca luteola assessed per cm2 leaf disk after 24 hr by leaf-disk choice test.
The subject of test [4] is Epilachna. The test can be described thus: Antifeedant activity against third-instar Epilachna paenulata measured at 1 ug/cm2 leaf disk after 24 hr by leaf disk choice test relative to control. Type of test: functional.
Test [5] deals with Epilachna. Nature of the test: Antifeedant activity against third-instar Epilachna paenulata measured at 100 ug/cm2 leaf disk after 24 hr by leaf-disk choice test relative to control. Type of test: functional.
Test [6] relates to Xanthogaleruca luteola. Nature of the test: Antifeedant activity against adult Xanthogaleruca luteola measured at 100 ug/cm2 leaf disk after 24 hr by leaf-disk choice test relative to control.
Test [7] relates to Spodoptera frugiperda. The test can be described thus: Antifeedant activity against third-instar Spodoptera frugiperda (fall armyworm) measured at 5 ug/cm2 leaf disk after 3 to 4 hr by leaf-disk choice test relative to control. Type of test: functional. In a few lines: (§1)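 Two-choice leaf-disk assay with third-instar larvae collected in the field and kept on pumpkin for 2–3 days beforehand. Treated and solvent-control 1 cm2 disks of C. maxima cotyledon are offered together, and the area of each consumed (0–100%) is scored visually by quarters by the same operator. AI% = [1−(T/C)]×100; means of 10 replicates.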

The subject of test [8] is Spodoptera frugiperda. Nature of the test: Antifeedant activity against third-instar Spodoptera frugiperda (fall armyworm) measured at 50 ug/cm2 leaf disk after 3 to 4 hr by leaf-disk choice test relative to control. Type of test: functional. In a few lines: as §1
Test [9] has as its system Epilachna. Nature of the test: Antifeedant activity against third-instar Epilachna paenulata measured at 10 ug/cm2 leaf disk after 24 hr by leaf-disk choice test relative to control. The test is classed as functional.
Test [10] deals with Spodoptera frugiperda. The test can be described thus: Antifeedant activity against third-instar Spodoptera frugiperda (fall armyworm) measured at 100 ug/cm2 leaf disk after 3 to 4 hr by leaf-disk choice test relative to control. Type of test: functional. In short, it runs like this:
as §1

In test [11] the test system is Spodoptera frugiperda. The test can be described thus: Antifeedant activity against third-instar Spodoptera frugiperda (fall armyworm) measured at 10 ug/cm2 leaf disk after 3 to 4 hr by leaf-disk choice test relative to control. Type of test: functional. In a few lines:
as §1

For test [12], the system named is Epilachna. The test can be described thus: Antifeedant activity against third-instar Epilachna paenulata measured at 5 ug/cm2 leaf disk after 24 hr by leaf-disk choice test relative to control. Type of test: functional.
The test system of test [13] is Xanthogaleruca luteola. The test can be described thus: Antifeedant activity against adult Xanthogaleruca luteola measured at 50 ug/cm2 leaf disk after 24 hr by leaf-disk choice test relative to control.
Test [14] has as its system Xanthogaleruca luteola. Nature of the test: Antifeedant activity against adult Xanthogaleruca luteola measured at 5 ug/cm2 leaf disk after 24 hr by leaf-disk choice test relative to control.
In test [15] the test system is Spodoptera frugiperda. The test can be described thus: Antifeedant activity against third-instar Spodoptera frugiperda (fall armyworm) assessed per cm2 leaf disk after 3 to 4 hr by leaf-disk choice test. The test is classed as functional.
Test [16] concerns Epilachna. Nature of the test: Antifeedant activity against third-instar Epilachna paenulata measured at 50 ug/cm2 leaf disk after 24 hr by leaf-disk choice test relative to control. The test is classed as functional.
Test [17] relates to Xanthogaleruca luteola. Nature of the test: Antifeedant activity against adult Xanthogaleruca luteola measured at 10 ug/cm2 leaf disk after 24 hr by leaf-disk choice test relative to control.
Test [18] relates to Xanthogaleruca luteola. Nature of the test: Antifeedant activity against adult Xanthogaleruca luteola measured at 1 ug/cm2 leaf disk after 24 hr by leaf-disk choice test relative to control.

In the test on Spodoptera litura, `COc1c(OC)c(O)c2c(=O)c(OC)c(-c3ccccc3)oc2c1OC` returned an ED50 of 7.16 µg.
On the same count and under the same terms, with `COc1ccc(-c2oc3c(OC)c(OC)c(OC)c(O)c3c(=O)c2OC)cc1` [5-HYDROXYAURANETIN] the figure was 42.8 µg.
Regarding `C[C@@H]1CC[C@H]2[C@@H](C)C(=O)O[C@@H]3O[C@@]4(C)CC[C@@H]1[C@]32OO4` [ARTEMISININ], the ED50 in the test on Epilachna [1] came to 14.7 µg.
`C/C=C(\C)C(=O)O[C@H]1C[C@@H](OC(C)=O)[C@@]2(C(=O)OC)CO[C@H]3[C@@H](O)[C@@](C)([C@]45O[C@@]4(C)[C@@H]4C[C@H]5O[C@@H]5OC=C[C@@]54O)[C@H]4[C@]1(CO[C@]4(O)C(=O)OC)[C@@H]32` [AZADIRACHTIN A] showed an ED50 with Epilachna [2] of 0.59 µg.
As to `Oc1cc(O)c2c(c1)OC(c1ccc(O)c(O)c1)C(O)C2` (configuration not stated) [CATECHIN], the ED50 with Xanthogaleruca luteola [3] is 50.22 µg; in the test with Epilachna [2] it was 47.6 µg.
In the test with Spodoptera litura, `O=c1cc(-c2ccccc2)oc2cc(O)cc(O)c12` [CHRYSIN] yielded an ED50 of 635 µg.
On the same count and under the same terms, the result for `O=c1cc(-c2ccccc2)oc2ccccc12` [FLAVONE] reads 24.6 µg.
Turning to `CC(=O)O[C@@H]1C[C@H](O)[C@@]23COC(O)[C@]1(C)[C@@H]2C[C@@H](O)[C@]1(C)[C@@H]3[C@H](O)C(=O)[C@@]2(C)[C@H](c3ccoc3)C[C@H]3O[C@@]312` (some centres not stated) [MELIARTENIN], in the test with Epilachna [1], the ED50 was found to be 0.8 µg.
With `O=C1C[C@@H](c2ccc(O)cc2)Oc2cc(O)cc(O)c21` [NARINGENIN], the ED50 with Epilachna [2] came out at 160.15 µg.
On to `O=C1C[C@@H](c2ccccc2)Oc2cc(O)cc(O)c21` [PINOCEMBRIN], for which the AFI with Epilachna [4] is listed as 12%; in the test with Epilachna [5], 99.1%; in the test with Xanthogaleruca luteola [6], 98%; with Spodoptera frugiperda [7], 21%; with Spodoptera frugiperda [8], 91%; in the test with Epilachna [9] it was 62%. The AFI in the test on Spodoptera frugiperda [10] is given as 92%; in the test on Spodoptera frugiperda [11], 70%; with Epilachna [12] it was 21%; with Xanthogaleruca luteola [13], 94%; in the test on Xanthogaleruca luteola [14], 62%; with Epilachna [16], 90%. Also, the AFI in the test with Xanthogaleruca luteola [17] turned out to be 62%; in the test on Xanthogaleruca luteola [18], 0%. Further, the ED50 was determined as 6.13 µg with Xanthogaleruca luteola [3], 7.98 µg with Epilachna [2] and 8.86 µg in the test with Spodoptera frugiperda [15].
On to `O=c1c(O)c(-c2ccc(O)c(O)c2)oc2cc(O)cc(O)c12` [QUERCETIN], for which the results for the ED50 with Xanthogaleruca luteola [3] and with Epilachna [2] were 178.52 µg and 9.26 µg, respectively. For the same compound, the result with Spodoptera litura was inactive.
Consider `C=C(C)[C@H]1Cc2c(ccc3c2O[C@@H]2COc4cc(OC)c(OC)cc4[C@@H]2C3=O)O1` [ROTENONE], for which the ED50 with Spodoptera litura is 59.1 µg.
In the test with Epilachna [1], `CC(=O)O[C@@H]1C[C@H](O)[C@@]23CO[C@@H](O)[C@]1(C)[C@@H]2C[C@@H](O)[C@]1(C)[C@@H]3C(=O)[C@H](OC(C)=O)[C@@]2(C)[C@H](c3ccoc3)C[C@H]3O[C@]321` [TOOSENDANIN] registered an ED50 of 3.69 µg.
